INS-1E rescue = rescue of cytokine-induced death in INS-1E beta cells; INS-1E cytokine-induced death, ATP luminescence, 48 h; normalised: neutral wells 0, positive control 100; protection from cytokine-induced ATP loss, % at 10 µM; actives 0.1% (n = 20,000);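 active = mean replicate protection from cytokine-induced ATP loss at least 50% and at least 75% of replicates each reaching 50%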
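Test system: INS-1E rat cells | Quantity: 8000 cells per well | Medium: Phenol-red-free RPMI with 5% fetal bovine serum | Reagent: Cytokine cocktail of IFN-γ, TNF-α and IL-1β | Doses: One compound concentration, pin transfer | Timing: 48 h co-treatment, 10 min post-lysis read | Technique: Luminescent ATP assay (CellTiter-Glo)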
T cruzi intra = blocks T. cruzi growth inside host cells; intracellular Trypanosoma cruzi in host cells, plate reader; activity score (inhibition), % at 5.01 µM; actives 4.9% (n = 22,000); AID 651903; in the data active = activity score above about 55%;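 also: parasites and compound incubated about four days before reading; 0% = median of neutral control wells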
A1 apoptosis 2 = A1 inhibition read as caspase activation. MEF A1-2A-BIM cells, caspase-Glo luminescence, 3 h; percent of clofoctol response, DMSO zero. caspase activation, % (test concentration not listed). 24,000 tested, under 10 active; in the data active = caspase activation above about 5.9%
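system = A1-2A-BIM-expressing MEF cells | quantity = 2500 MEF cells/well | dosing = 50 nL compound per well, pinned | schedule = overnight cell settling, then 3 h compound exposure, 37 °C | signal = luminescence from DEVD-luciferin Caspase-Glo reagent, 1:1 in 50 mM HEPES, 1 h RT | read-out = Caspase-3/7 activation, seen as rise in luminescence signal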
Numbers without * were called inactive; · = no result given. The entries come from a sample that favours hits as a whole.

SMILES	INS-1E rescue	T cruzi intra	A1 apoptosis 2
C[C@H]1CN([C@@H](C)CO)C(=O)c2cccc(NC(=O)c3ccncc3)c2O[C@H]1CN(C)CC1CC1	9	-17	0
C[C@H](CO)N1C[C@H](C)[C@@H](CN(C)Cc2ccc(Cl)c(Cl)c2)Oc2c(NC(=O)Nc3ccc(F)cc3)cccc2C1=O	-23	18	0
CC(C)NC(=O)Nc1ccc2c(c1)CC(=O)N([C@@H](C)CO)C[C@@H](C)[C@H](CN(C)S(=O)(=O)c1ccccc1)O2	·	·	1
C[C@H](CO)N1C[C@H](C)[C@@H](CN(C)CC2CCCCC2)Oc2c(NC(=O)c3ccncc3)cccc2C1=O	-6	57*	·
C[C@@H]1CN([C@@H](C)CO)C(=O)c2cccc(NC(=O)Nc3ccc4c(c3)OCO4)c2O[C@@H]1CN(C)Cc1ccc(C(F)(F)F)cc1	-50	-3	0
C[C@H](CO)N1C[C@H](C)[C@H](CN(C)C)Oc2c(NC(=O)Nc3ccc(C(F)(F)F)cc3)cccc2C1=O	-5	81*	0
C[C@@H]1CCCCO[C@@H](CN(C)CC2CCCCC2)[C@@H](C)CN([C@H](C)CO)C(=O)c2cc(NC(=O)Nc3ccc4c(c3)OCO4)ccc2O1	-25	58*	-3
C[C@@H]1CN([C@@H](C)CO)C(=O)Cc2cc(NC(=O)Nc3ccc(F)cc3)ccc2O[C@@H]1CN(C)Cc1ccc2c(c1)OCO2	-12	29	-2
COc1ccc(S(=O)(=O)N(C)C[C@@H]2Oc3c(NC(=O)c4cnccn4)cccc3C(=O)N([C@@H](C)CO)C[C@H]2C)cc1	0	-7	1
COc1ccc(CN(C)C[C@@H]2Oc3ccc(NS(=O)(=O)c4c(C)noc4C)cc3CC(=O)N([C@@H](C)CO)C[C@@H]2C)cc1	-7	9	0
O=C(NO)c1ccc(C(=O)N/N=C/c2ccc3ccccc3n2)cc1	·	·	-1
C[C@H](CO)N1C[C@H](C)[C@H](CN(C)S(=O)(=O)c2cccs2)Oc2c(NC(=O)c3nc4ccccc4s3)cccc2C1=O	-16	76*	0
C[C@@H]1CN([C@H](C)CO)C(=O)Cc2cc(NC(=O)Nc3ccc(F)cc3)ccc2O[C@H]1CN(C)Cc1ccc(C(=O)Nc2ccccc2N)cc1	1	33	·
C[C@@H]1CCCCO[C@@H](CN(C)Cc2ccc(Cl)c(Cl)c2)[C@H](C)CN([C@H](C)CO)C(=O)c2cc(NC(=O)Nc3ccc4c(c3)OCO4)ccc2O1	·	·	2
C[C@@H]1CCCCO[C@H](CN(C)S(=O)(=O)c2ccccc2)[C@@H](C)CN([C@H](C)CO)C(=O)c2cc(NS(=O)(=O)c3ccccc3)ccc2O1	11	17	·
C[C@H]1CN([C@@H](C)CO)C(=O)Cc2cc(NS(=O)(=O)c3ccccc3)ccc2O[C@H]1CN(C)Cc1ccc(Oc2ccccc2)cc1	-56	39	-1
C[C@H]1CN([C@@H](C)CO)C(=O)c2cccc(NC(=O)c3nc4ccccc4s3)c2O[C@H]1CN(C)S(=O)(=O)c1cccs1	-11	37	0
COc1ccc(CN(C)C[C@@H]2Oc3c(NC(=O)c4ccncc4)cccc3C(=O)N([C@@H](C)CO)C[C@H]2C)cc1	2	79*	-1
C[C@H](CO)N1C[C@H](C)[C@@H](CN(C)C(=O)Nc2ccccc2)OCCCC[C@H](C)Oc2ccc(NC(=O)CCC(F)(F)F)cc2C1=O	·	·	1
C[C@@H]1CN([C@@H](C)CO)C(=O)c2cccc(NC(=O)c3ccc(-c4nccs4)cc3)c2O[C@H]1CN(C)Cc1ccc(C(=O)Nc2ccccc2N)cc1	19	48	·
C[C@H](CO)N1C[C@H](C)[C@H](CN(C)Cc2ccc(C(F)(F)F)cc2)Oc2ccc(NC(=O)Cc3ccccc3)cc2C1=O	·	64*	·
C[C@H]1CN([C@@H](C)CO)C(=O)c2cccc(NC(=O)c3ccncc3)c2O[C@@H]1CN(C)Cc1ccc(C(F)(F)F)cc1	17	78*	0
C[C@@H]1CCCCO[C@@H](CN(C)Cc2ccc(C(=O)Nc3ccccc3N)cc2)[C@@H](C)CN([C@H](C)CO)C(=O)c2cc(NC(=O)Nc3ccc(F)cc3)ccc2O1	-3	9	·
C[C@@H]1CN([C@H](C)CO)C(=O)c2cccc(NC(=O)c3ccncc3)c2O[C@@H]1CN(C)Cc1ccc2c(c1)OCO2	-6	-8	0
Cc1noc(C)c1NC(=O)N(C)C[C@@H]1Oc2c(NC(=O)c3ccc(-c4nccs4)cc3)cccc2C(=O)N([C@@H](C)CO)C[C@H]1C	7	-16	1
SMILES	INS-1E rescue	T cruzi intra	A1 apoptosis 2
Cc1noc(C)c1NC(=O)Nc1cccc2c1O[C@H](CN(C)C(=O)Nc1ccc(F)cc1)[C@H](C)CN([C@H](C)CO)C2=O	6	-9	-1
Cc1ccc(S(=O)(=O)Nc2ccc3c(c2)CC(=O)N([C@H](C)CO)C[C@H](C)[C@H](CN(C)Cc2ccc(C(F)(F)F)cc2)O3)cc1	-6	34	·
C[C@@H]1CN([C@@H](C)CO)C(=O)c2cccc(NC(=O)c3nc4ccccc4s3)c2O[C@H]1CN(C)Cc1ccc(C(=O)Nc2ccccc2N)cc1	19	70*	·
C[C@@H]1CN([C@@H](C)CO)C(=O)c2cc(NS(=O)(=O)c3ccccc3)ccc2O[C@@H]1CN(C)Cc1ccc(C(F)(F)F)cc1	-7	5	·
C[C@H](CO)N1C[C@H](C)[C@H](CN(C)C(=O)Nc2ccc(C(F)(F)F)cc2)Oc2ccc(NC(=O)Nc3ccc(C(F)(F)F)cc3)cc2C1=O	-20	74*	·
C[C@H](CO)N1C[C@H](C)[C@@H](CN(C)Cc2ccc(C(F)(F)F)cc2)Oc2c(NC(=O)c3ccncc3)cccc2C1=O	-15	83*	0
C[C@@H]1CN([C@H](C)CO)C(=O)c2cc(NC(=O)Cc3cn(C)c4ccccc34)ccc2O[C@@H]1CN(C)S(=O)(=O)c1ccccc1	-2	10	·
C[C@H](CO)N1C[C@H](C)[C@H](CN(C)S(=O)(=O)c2ccc(Cl)cc2)Oc2c(NC(=O)c3nc4ccccc4s3)cccc2C1=O	-58	71*	0
C[C@H](CO)N1C[C@H](C)[C@@H](CN(C)Cc2ccc(C(=O)Nc3ccccc3N)cc2)Oc2c(NC(=O)c3cnccn3)cccc2C1=O	-5	75*	0
C[C@H]1CN([C@@H](C)CO)C(=O)c2cc(NC(=O)Nc3cccc4ccccc34)ccc2O[C@@H]1CN(C)Cc1ccccc1	-5	10	·
C[C@@H]1CN([C@@H](C)CO)C(=O)c2cc(NS(=O)(=O)c3cccs3)ccc2O[C@H]1CN(C)S(=O)(=O)c1cccs1	·	-3	0
C[C@@H]1CN([C@H](C)CO)C(=O)c2cccc(NC(=O)Nc3ccc(C(F)(F)F)cc3)c2O[C@@H]1CN(C)Cc1ccc(Cl)c(Cl)c1	-64	85*	-1
C[C@H]1CN([C@@H](C)CO)C(=O)Cc2cc(NS(=O)(=O)c3cccs3)ccc2O[C@@H]1CN(C)S(=O)(=O)c1ccccc1	-5	-19	-1

Source: PubChem BioAssay
